Assay results reported in ChEMBL document CHEMBL5329210, “Novel piperazine-1,2,3-triazole leads for the potential treatment of pancreatic cancer” (RSC Med Chem, 2023).

Key:
[1] = test system: MIA PaCa-2; assay: Inhibition of cell growth of human MIA PaCa-2 cells at 25 uM measured after 72 hrs by CCK8 assay relative to control; format: functional
Method in brief: (§1)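 Single 25 μM exposure, read by CCK-8, n = 3, relative to control. Seeding was 3×10^3/well for MiaPaCa2, 7×10^3/well for BxPC3 (in RPMI-1640/10% FBS) and 1×10^4/well for HPDE (in KSFM with rEGF/BPE). After 24 h attachment, cells were exposed for 72 h. CCK-8 was then incubated for 1 h, and A450 minus A650 was compared with 0.5% DMSO.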

[2] = test system: U-87 MG; assay: Inhibition of cell growth of human U87 cells at 25 uM measured after 72 hrs by MTT assay relative to control
[3] = test system: MCF7; assay: Inhibition of cell growth of human MCF7 cells at 25 uM measured after 72 hrs by MTT assay relative to control; settings: MCF7, 72 h
[4] = test system: BE(2)-C; assay: Inhibition of cell growth of human BE2C cells at 25 uM measured after 72 hrs by MTT assay relative to control
[5] = Inhibition of cell growth of human SJG2 cells at 25 uM measured after 72 hrs by MTT assay relative to control; settings: SJ-G2, 72 h
[6] = test system: HT-29; assay: Inhibition of cell growth of human HT-29 cells at 25 uM measured after 72 hrs by MTT assay relative to control; settings: HT-29, 72 h
[7] = test system: A2780; assay: Inhibition of cell growth of human A2780 cells at 25 uM measured after 72 hrs by MTT assay relative to control; settings: A2780, 72 h
[8] = test system: A-431; assay: Inhibition of cell growth of human A-431 cells at 25 uM measured after 72 hrs by MTT assay relative to control; settings: A-431, 72 h
[9] = test system: DU-145; assay: Inhibition of cell growth of human DU-145 cells at 25 uM measured after 72 hrs by MTT assay relative to control; settings: DU-145, 72 h
[10] = Inhibition of cell growth of human MCF-10A cells at 25 uM measured after 72 hrs by MTT assay relative to control
[11] = test system: NCI-H460; assay: Inhibition of cell growth of human NCI-H460 cells at 25 uM measured after 72 hrs by MTT assay relative to control; settings: NCI-H460, 72 h
[12] = test system: BXPC-3; assay: Inhibition of cell growth of human BXPC-3 cells at 25 uM measured after 72 hrs by CCK8 assay relative to control; format: functional; method in brief: as §1
[13] = Inhibition of cell growth of human HPDE cells at 25 uM measured after 72 hrs by CCK8 assay relative to control; format: toxicity, cell-based; method in brief: as §1
[14] = test system: HT-29; assay: Inhibition of cell growth of human HT-29 cells at 25 uM measured after 72 hrs by MTT assay relative to control; format: functional
Method in brief: (§2)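 MTT read-out. Cancer lines were grown in DMEM with 10% FBS, glutamine and antibiotics. MCF10A was grown in DMEM:F12 with 5% horse serum, EGF, hydrocortisone, cholera toxin and insulin. Cells were plated in duplicate at 2500–4000/well, and drug was added 24 h later. After 72 h, absorbance was read at 540 nm. Single-point lines used 25 μM. GI50 is 50% growth inhibition versus untreated control. n = 3.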

[15] = test system: MCF7; assay: Inhibition of cell growth of human MCF7 cells at 25 uM measured after 72 hrs by MTT assay relative to control; format: functional; method in brief: as §2
[16] = test system: A2780; assay: Inhibition of cell growth of human A2780 cells at 25 uM measured after 72 hrs by MTT assay relative to control; format: functional; method in brief: as §2
[17] = test system: BE(2)-C; assay: Inhibition of cell growth of human BE2C cells at 25 uM measured after 72 hrs by MTT assay relative to control; format: functional; method in brief: as §2
[18] = test system: MIA PaCa-2; assay: Inhibition of cell growth of human MIA PaCa-2 cells at 25 uM measured after 72 hrs by MTT assay relative to control; format: functional; method in brief: as §2
[19] = test system: BXPC-3; assay: Inhibition of cell growth of human BXPC-3 cells at 25 uM measured after 72 hrs by MTT assay relative to control; format: functional; method in brief: as §2
[20] = test system: ASPC1; assay: Inhibition of cell growth of human ASPC1 cells at 25 uM measured after 72 hrs by MTT assay relative to control; format: functional; method in brief: as §2
[21] = test system: Capan-2; assay: Inhibition of cell growth of human Capan-2 cells at 25 uM measured after 72 hrs by MTT assay relative to control; format: functional; method in brief: as §2
[22] = test system: PANC-1; assay: Inhibition of cell growth of human PANC-1 cells at 25 uM measured after 72 hrs by MTT assay relative to control; format: functional; method in brief: as §2
[23] = test system: HPAC; assay: Inhibition of cell growth of human HPAC cells at 25 uM measured after 72 hrs by MTT assay relative to control; format: functional; method in brief: as §2
[24] = Inhibition of cell growth of human MCF-10A cells at 25 uM measured after 72 hrs by MTT assay relative to control; format: toxicity, cell-based; method in brief: as §2

SMILES	inhibition at 25 µM [1]	inhibition at 25 µM [2]	inhibition at 25 µM [3]	inhibition at 25 µM [4]	inhibition at 25 µM [5]	inhibition at 25 µM [6]	inhibition at 25 µM [7]	inhibition at 25 µM [8]	inhibition at 25 µM [9]	inhibition at 72 h, 25 µM [10]	inhibition at 25 µM [11]	inhibition at 25 µM [12]	inhibition at 72 h, 25 µM [13]	also measured
CC(=O)Nc1ccc(S(=O)(=O)N2CCN(CCCn3cc(-c4ccc([N+](=O)[O-])cc4)nn3)CC2)cc1	40%	27%	47%	42%	37%	50%	72%	33%	48%	69%	40%	–	–	–
COc1cccc(-c2cn(CCCN3CCN(S(=O)(=O)c4ccc(C(C)=O)cc4)CC3)nn2)c1	< 10%	–	–	–	–	–	–	–	–	–	–	22.8%	30.1%	–
O=S(=O)(c1cccc(C(F)(F)F)c1)N1CCN(CCCn2cc(-c3ccc(Br)cc3)nn2)CC1	–	–	–	–	–	–	–	–	–	–	–	–	–	inhibition at 25 µM [14]: 46%; inhibition at 25 µM [15]: 56%; inhibition at 25 µM [16]: 72%; inhibition at 25 µM [17]: 40%; inhibition at 25 µM [18]: 35%; inhibition at 25 µM [19]: 22%; inhibition at 25 µM [20]: 53%; inhibition at 25 µM [21]: 39%; inhibition at 25 µM [22]: 41%; inhibition at 25 µM [23]: < 10%; inhibition at 72 h, 25 µM [24]: 74%
CC(=O)Nc1ccc(S(=O)(=O)N2CCN(CCCn3cc(-c4ccccc4)nn3)CC2)cc1	30%	10%	24%	32%	59%	31%	47%	31%	34%	44%	23%	–	–	–
COc1cccc(-c2cn(CCCN3CCN(S(=O)(=O)c4ccc(Cl)cc4)CC3)nn2)c1	< 10%	–	–	–	–	–	–	–	–	–	–	22.9%	54.3%	–
COc1cccc(-c2cn(CCCN3CCN(S(=O)(=O)c4ccc(C(C)(C)C)cc4)CC3)nn2)c1	< 10%	–	–	–	–	–	–	–	–	–	–	< 10%	38.2%	–
CC(=O)Nc1ccc(S(=O)(=O)N2CCN(CCCn3cc(-c4ccc(F)cc4)nn3)CC2)cc1	35%	16%	27%	38%	67%	22%	50%	28%	35%	41%	18%	–	–	–
CCc1ccc(-c2cn(CCCN3CCN(S(=O)(=O)c4cccc(C(F)(F)F)c4)CC3)nn2)cc1	–	–	–	–	–	–	–	–	–	–	–	–	–	inhibition at 25 µM [14]: 65%; inhibition at 25 µM [15]: 86%; inhibition at 25 µM [16]: 86%; inhibition at 25 µM [17]: 61%; inhibition at 25 µM [18]: 50%; inhibition at 25 µM [19]: 39%; inhibition at 25 µM [20]: 60%; inhibition at 25 µM [21]: 58%; inhibition at 25 µM [22]: 59%; inhibition at 25 µM [23]: 41%; inhibition at 72 h, 25 µM [24]: 77%
CC(=O)Nc1ccc(S(=O)(=O)N2CCN(CCCn3cc(-c4ccc(C)cc4)nn3)CC2)cc1	38%	22%	42%	36%	72%	46%	57%	40%	61%	67%	34%	–	–	–
CC(=O)Nc1ccc(S(=O)(=O)N2CCN(CCCn3cc(-c4ccc(C(F)(F)F)cc4)nn3)CC2)cc1	43%	16%	42%	41%	42%	59%	67%	31%	52%	73%	30%	–	–	–
CC(=O)Nc1ccc(S(=O)(=O)N2CCN(CCCn3cc(-c4ccc(Br)cc4)nn3)CC2)cc1	34%	4%	28%	39%	48%	58%	46%	16%	54%	58%	19%	–	–	–
CC(=O)Nc1ccc(S(=O)(=O)N2CCN(CCCn3cc(-c4cccc(Cl)c4)nn3)CC2)cc1	32%	1%	31%	27%	33%	42%	49%	2%	24%	43%	18%	–	–	–
COc1cccc(-c2cn(CCCN3CCN(S(=O)(=O)c4ccc(F)cc4)CC3)nn2)c1	< 10%	–	–	–	–	–	–	–	–	–	–	15.1%	40.8%	–
COc1cccc(-c2cn(CCCN3CCN(S(=O)(=O)c4ccc(C(C)C)cc4)CC3)nn2)c1	11.4%	–	–	–	–	–	–	–	–	–	–	< 10%	48.8%	–
CCc1ccc(-c2cn(CCCN3CCN(S(=O)(=O)c4ccc(NC(C)=O)cc4)CC3)nn2)cc1	38%	< 0%	30%	36%	29%	64%	59%	16%	42%	67%	32%	–	–	–
